LMPTP inh: LMPTP phosphatase inhibitors, primary screen, biochemical, fluorescence intensity, uHTS; actives 0.22% (n = 360,000); AID 651560, 2012; recombinant LMPTP-A, OMFP fluorogenic substrate; inhibition, % at 20 µM;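 active means compounds that cut the enzyme signal by at least half of the control window in the single-dose screen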;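 further: plate controls were DMSO wells with enzyme plus substrate for no effect and substrate without enzyme for full effect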
Target sequence (P24666 whole entry, looked up): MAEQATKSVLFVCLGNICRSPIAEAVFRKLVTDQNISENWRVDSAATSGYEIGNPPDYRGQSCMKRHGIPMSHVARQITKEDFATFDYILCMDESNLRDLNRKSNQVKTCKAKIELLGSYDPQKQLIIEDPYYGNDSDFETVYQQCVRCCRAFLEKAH
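Assay system: LMPTP-A enzyme. Input: 0.625 nM LMPTP-A final. Probe or stimulus: 400 µM OMFP. Compound dosing: single 20 µM dose. Schedule: 50 min dark incubation at room temperature. Detection: fluorescence intensity of OMFP turnover product. Read-out: percent inhibition versus substrate-only and uninhibited controls. Benchmarks: no-enzyme low control, uninhibited high control.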
DNMT1 inh: human DNMT1 methyltransferase inhibitors, primary screen, biochemical, molecular beacon, fluorescence, HinP1I cleavage, uHTS. actives 0.83% (n = 360,000). inhibition (reported as % activation of signal), % at 10 µM. DNA (cytosine-5)-methyltransferase 1 (Homo sapiens), P26358; in the data active means inhibition above about 50%
Scp1 inh: Scp-1 phosphatase inhibitors, primary screen, biochemical, colorimetric, uHTS. AID 493091, 2011. actives 0.88% (n = 340,000). inhibition, % at 20 µM. Recombinant Scp1, phosphopeptide, malachite green phosphate absorbance. Carboxy-terminal domain RNA polymerase II polypeptide A small phosphatase 1 (Homo …;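 active means inhibition above about 50% at 20 µM, limit read from the data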;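 further: plate controls were DMSO wells with enzyme for no effect and wells lacking enzyme for full effect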
Target sequence (Q9GZU7 76-261 limits assumed): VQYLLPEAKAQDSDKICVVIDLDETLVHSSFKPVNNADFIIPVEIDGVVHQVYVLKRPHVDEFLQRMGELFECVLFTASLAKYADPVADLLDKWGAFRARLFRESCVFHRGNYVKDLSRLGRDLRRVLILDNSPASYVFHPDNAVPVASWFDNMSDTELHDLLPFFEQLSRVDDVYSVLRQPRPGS
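Times: enzyme reaction 45 min at room temperature, colour 5 min, stabilisation 30 min. Material: SCP-1 catalytic fragment, aa 76-261. Medium: Acidic Tris acetate buffer with magnesium and detergent. Signal: colorimetric free-phosphate detection, absorbance 630 nm. Read-out basis: % inhibition of SCP-1 phosphate liberation. Reagent: Phosphorylated 17-residue peptide substrate.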
STEP block: STEP phosphatase inhibitors, primary screen, biochemical, fluorescence intensity, uHTS | recombinant STEP, OMFP fluorogenic substrate | inhibition, % at 20 µM | actives 0.25% (n = 360,000);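 active means inhibition at 20 µM, scaled per plate between control wells, above about 37%, limit read from the data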;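 further: 0% = DMSO with enzyme and substrate and 100% = substrate only without enzyme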
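Material: STEP (striatal-enriched tyrosine phosphatase) enzyme, cell-free; Compound dosing: 20 µM single dose in 1% DMSO; Technique: fluorescence read at 480 nm ex / 540 nm em; Times: reaction 20 min, ambient temperature; Medium: 50 mM Bis-Tris pH 6.0 with 2.5 mM DTT and 0.005% Tween 20; Also added: OMFP at 25 µM.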
Rpn11 inh: Rpn11 (PSMD14) deubiquitinase inhibitors, primary screen, biochemical, fluorescence polarization, uHTS. inhibition, % at 20 µM. human 26S proteasome, Ub4-pepOG fluorescence polarization; 20S core pre-blocked with epoxomicin. actives 0.59% (n = 360,000). 26S proteasome non-ATPase regulatory subunit 14 (Homo sapiens), O00487;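 active means inhibition at 20 µM, scaled to each plate's controls, above about 33%, limit read from the data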
Target sequence (O00487 whole entry, looked up): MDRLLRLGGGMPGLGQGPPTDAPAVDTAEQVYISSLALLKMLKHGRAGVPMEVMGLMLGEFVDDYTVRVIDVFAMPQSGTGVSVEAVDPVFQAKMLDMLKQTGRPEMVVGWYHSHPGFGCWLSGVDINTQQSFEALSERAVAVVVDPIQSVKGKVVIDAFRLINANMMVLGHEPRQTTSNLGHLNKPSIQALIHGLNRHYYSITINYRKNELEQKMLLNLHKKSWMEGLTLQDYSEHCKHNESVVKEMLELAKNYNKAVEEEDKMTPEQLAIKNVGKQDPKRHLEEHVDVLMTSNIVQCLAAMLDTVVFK
Scp-1 conf: Scp-1 phosphatase inhibitors, retest, confirmation, biochemical, colorimetric, single concentration; actives 61% (n = 2,500); recombinant SCP-1 catalytic domain, phosphate release, malachite green absorbance; inhibition, % at 20 µM; shares compounds with Scp1 inh;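 further: plate controls were DMSO with enzyme for no effect and buffer wells lacking enzyme for full effect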
Scp-1 MG ctr: colorimetric readout interference by compounds, confirmation, artefact control for Scp-1 inhibitor project, biochemical, single concentration; shares compounds with Scp1 inh; AID 540313, 2011; 2,500 tested, under 10 active; Colorimetric interference counterscreen, malachite green absorbance 630 nm; apparent inhibition (interference), % at 20 µM;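 further: compounds added after enzyme reaction finished so only phosphate colour detection is probed; plate controls were DMSO wells with completed Scp-1 reaction for no effect and substrate wells lacking enzyme for full effect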
Scp-1 Tm shift: Scp-1 binding by thermal shift, confirmation, orthogonal assay for Scp-1 inhibitor project, biophysical, differential scanning fluorimetry; shares compounds with Scp1 inh; Recombinant SCP1, Sypro Orange thermal shift Tm; thermal shift relative to vanadate control, % at 40 µM; actives 25% (n = 1,500);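 active means substances whose mean melting-temperature shift, as a percentage of the reference inhibitor's shift, reaches about 5.3%, limit read from the data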;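 further: 0% = Tm of DMSO wells and 100% = Tm with sodium orthovanadate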
DNMT1 inh conf: DNMT1 methyltransferase inhibitor retest, confirmation, biochemical, molecular beacon, fluorescence, single concentration | shares compounds with DNMT1 inh | DNMT1 molecular beacon HinP1I cleavage | inhibition, % at 10 µM | actives 8% (n = 2,300) | AID 602385, 2012;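 active means average inhibition of at least 30% in the single-concentration confirmation test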
Beacon interf: beacon fluorescence artifact counter-screen | shares compounds with DNMT1 inh | DNMT1 molecular beacon spectral interference counterscreen, fluorescence 485/520 | activation (fluorescence interference), % at 10 µM | actives 1% (n = 2,300) | AID 602387;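 active means activation of at least 30% at 10 µM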;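 further: DNMT1 catalytic domain with a HinP1I cleavage step and a FAM/dabcyl DNA beacon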
An asterisk follows results filed as active; x = no result shown. Most compounds without a hit are left out; they make up all but 2% or so of the library.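 How the source made its calls, unless noted: active means inhibition of at least 30% at 20 µM; inactive means the rest.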

SMILES | LMPTP inh | DNMT1 inh | Scp1 inh | STEP block | Rpn11 inh | Scp-1 conf | Scp-1 MG ctr | Scp-1 Tm shift | DNMT1 inh conf | Beacon interf
Cc1cccc(NC(=O)Cn2c(O)c(N=NC(=O)c3ccccc3O)c3ccccc32)c1 | 35 | 88* | 88* | 36 | -1 | 86* | -8 | 4 | 15 | -3
CCOC(=O)[C@]12CCC=C1N(Cc1ccc(Cl)cc1Cl)C(=O)[C@H](CC(=O)NCC1CCCCC1)C2 | 4 | x | x | x | x | x | x | x | x | x
NC(=S)n1[nH]c(-c2ccc([N+](=O)[O-])cc2)c(N=Nc2ccccc2[N+](=O)[O-])c1=O | 10 | 85* | 63* | 7 | -32 | 38* | -19 | 10* | -2 | -8
Cc1nnn(-c2nonc2N)c1C(=O)N/N=C/c1ccccc1O | 36 | 79* | 51* | 11 | 14 | 64* | -12 | -4 | 12 | -1
O=C(O)/C=C/c1ccc(Cn2ccnc2)cc1 | 1 | -4 | -6 | -2 | -5 | x | x | x | x | x
O=C(CSc1n[nH]c(-c2ccccc2)n1)NC(=O)NCc1ccco1 | 17 | 65* | 68* | 6 | -17 | 55* | -11 | 1 | 2 | 1
CN(Cc1ccccc1)C(=O)c1ccc(Cc2cn(C)c3ccccc23)nc1 | 1 | 0 | x | 17 | 1 | x | x | x | x | x
COc1cc([N+](=O)[O-])ccc1NC(=O)CN1C(=O)NC2(CCCCC2C)C1=O (stereo unspecified) | 0 | -1 | 4 | -4 | -3 | x | x | x | x | x
O=C(NCc1ccco1)C1Cc2ccccc2CN1S(=O)(=O)c1ccccc1F (stereo unspecified) | 2 | 71* | 70* | 0 | 6 | 77* | -5 | 7.5* | 6 | 4
C#CCSc1nc2sc3c(c2c(=O)n1C)CCC3 | 14 | 61* | 75* | 93* | -20 | 48* | -18 | -26 | 0 | -4
CCCCN(CCCNC(=S)NCCCc1cnc[nH]1)c1ccc(Br)cn1 | -6 | -3 | x | 8 | 7 | x | x | x | x | x
O=C(c1coc(=O)c(Br)c1)N1CCOCC1 | 13 | 74* | 68* | 38 | -8 | 60* | -12 | -17 | 0 | 0
O=C(C1CCN(S(=O)(=O)c2cccs2)CC1)N1CCCCC1 | -1 | 4 | 7 | 1 | 3 | x | x | x | x | x
O=c1oc(-c2cccs2)nc2sc3c(c12)CCC3 | -1 | 18 | -9 | 0 | 24 | x | x | x | x | x
O=C(CNC(=O)Cc1ccccc1)NCC(=O)N1CCCCC1 | -2 | 0 | -8 | 0 | -3 | x | x | x | x | x
O=C(CSc1ccccn1)Nc1ccc2c(c1)C(=O)c1ccccc1C2=O | 49 | 87* | 108* | 41* | -13 | 69* | 0 | 7.8* | 13 | -6
COCOc1cccc(CN2CCC2(C)C(=O)Nc2ccc(OC)c(OC)c2)c1 (stereo unspecified) | -4 | -5 | x | 2 | 1 | x | x | x | x | x
CC(=O)NC(=S)Nc1ccc(-c2nc3ccc(C)cc3s2)cc1 | -1 | 16 | -5 | -2 | 14 | x | x | x | x | x
CN(CCC#N)C(=O)COC(=O)c1c2c(nc3ccccc13)/C(=C\c1ccco1)CC2 | 67* | 77* | 84* | 37 | -1 | 53* | -11 | 10* | 8 | 6
Cc1ccc(-c2nc3s/c(=C\c4ccco4)c(=O)n3n2)cc1 | 4 | 79* | 67* | 5 | 8 | 49* | -7 | 5 | 5 | -1
CC(C)C(Cl)=NOC(=O)Nc1ccc(S(N)(=O)=O)cc1 | -1 | 5 | 2 | 2 | -4 | x | x | x | x | x
Cn1c(CC(=O)Nc2ccccc2F)nnc1SCC(=O)Nc1ccccc1Br | 1 | 1 | -5 | 0 | 2 | x | x | x | x | x
Cc1c(CC(=O)O)c(=O)oc2c(C)c(OCc3ccccc3)ccc12 | -2 | -2 | -23 | 0 | -3 | x | x | x | x | x
CC1(OC(=O)c2ccc(Cl)nc2)C(=O)C=C2C=C3CCCN3C=C2C1=O (stereo unspecified) | 4 | 66* | 65* | 10 | -32 | 16 | -12 | x | 6 | 4
C[C@@H]1CN([C@H](C)CO)C(=O)CCCn2nncc2CO[C@H]1CN(C)S(=O)(=O)c1ccc(C#N)cc1 | -2 | 7 | x | 0 | -4 | x | x | x | x | x
SMILES | LMPTP inh | DNMT1 inh | Scp1 inh | STEP block | Rpn11 inh | Scp-1 conf | Scp-1 MG ctr | Scp-1 Tm shift | DNMT1 inh conf | Beacon interf
COc1cccc(NC(=S)NC(=O)/C=C/c2ccco2)c1 | 12 | 32 | -5 | 0 | 34 | x | x | x | x | x
Cc1cccc(C(=O)OCC(=O)c2ccc(CC(=O)N3CCOCC3)s2)c1C | 5 | 50* | 85* | 3 | 6 | 60* | -19 | 4 | 4 | 5
O=C1CCCC(O)=C1Sc1ccccc1C(=O)O | 3 | 67* | 57* | 8 | -14 | 37* | -18 | 1 | 2 | 0
COc1cc(NC(=O)c2noc3c2CCC3)c(OC)cc1Cl | 4 | 101* | 72* | 11 | -9 | 70* | -13 | 3 | 11 | 2
Nc1c(C(=O)N/N=C/c2ccc(Cl)cc2)cnn1-c1ccccc1 | 11 | 9 | -4 | -2 | -2 | x | x | x | x | x
C#CCSc1nsc(SCC#C)c1C#N | 26 | 77* | 80* | 14 | 0 | 66* | -16 | 1 | 16 | 2
C#CCOC(=O)c1cc(Cl)c(=O)n(Cc2ccc(Cl)cc2Cl)c1 | 2 | 0 | -16 | 3 | 1 | x | x | x | x | x

Source: PubChem
